Measured values as given in ChEMBL document CHEMBL1122499, “Structural requirements of olefinic 5-substituted deoxyuridines for antiherpes activity” (1983).
Values after ≈ are worked out from the molar mass of the structure shown.

system: Human alphaherpesvirus 1; test: Antiviral activity against herpes simplex virus type 1 (HSV-1) determined in baby hamster kidney cells; type: functional; details: not given
Outline: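 Microplaque reduction with HSV-1 strain S3. Serial 0.5 log virus dilutions were inoculated onto baby hamster kidney cell monolayers in microtiter plates for infectivity end-point titration. Compound was present in the overlay (Dulbecco-modified Eagle MEM, 10% donor calf serum, 0.5% carboxymethylcellulose). MIC was the lowest concentration that cut the virus infectivity end point by at least 1 log versus the untreated control.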

Row | Structure (SMILES) | MIC [µg/mL]
1 | O=c1[nH]c(=O)n([C@H]2C[C@H](O)[C@@H](CO)O2)cc1/C=C/Br (stereo in doubt; 2) [BRIVUDINE] | 0.005 (≈ 0.015 µM)
2 | O=c1[nH]c(=O)n([C@H]2C[C@H](O)[C@@H](CO)O2)cc1/C=C/Br (stereo in doubt; 4) [BRIVUDINE] | 0.1 (≈ 0.3 µM)

same assay, conditions: Human alphaherpesvirus 1; read-out: MIC

Row | Structure (SMILES) | MIC [µg/mL]
3 | C/C=C/c1cn([C@H]2C[C@H](O)[C@@H](CO)O2)c(=O)nc1N | 50 (≈ 187 µM)
4 | COC(=O)/C=C(\C)c1cn([C@H]2C[C@H](O)[C@@H](CO)O2)c(=O)[nH]c1=O | > 100
5 | C/C=C(\C)c1cn([C@H]2C[C@H](O)[C@@H](CO)O2)c(=O)[nH]c1=O | 50 (≈ 177 µM)
6 | C/C(=C\Br)c1cn([C@H]2C[C@H](O)[C@@H](CO)O2)c(=O)[nH]c1=O | 0.1 (≈ 0.288 µM)
7 | C=C(Cl)Cc1cn([C@H]2C[C@H](O)[C@@H](CO)O2)c(=O)[nH]c1=O | 50 (≈ 165 µM)
8 | C/C=C(/C)c1cn([C@H]2C[C@H](O)[C@@H](CO)O2)c(=O)[nH]c1=O | > 100
9 | O=c1[nH]c(=O)n([C@H]2C[C@H](O)[C@@H](CO)O2)cc1C=C(Br)Br | 0.1 (≈ 0.243 µM)
10 | C/C(Br)=C/c1cn([C@H]2C[C@H](O)[C@@H](CO)O2)c(=O)[nH]c1=O.C/C(Br)=C\c1cn([C@H]2C[C@H](O)[C@@H](CO)O2)c(=O)[nH]c1=O | 1
11 | C/C(=C\Cl)c1cn([C@H]2C[C@H](O)[C@@H](CO)O2)c(=O)[nH]c1=O | > 100
12 | COC(=O)/C(C)=C/c1cn([C@H]2C[C@H](O)[C@@H](CO)O2)c(=O)[nH]c1=O | > 100
13 | CCC#Cc1cn([C@H]2C[C@H](O)[C@@H](CO)O2)c(=O)[nH]c1=O | 10 (≈ 35.7 µM)
14 | C/C=C\c1cn([C@H]2C[C@H](O)[C@@H](CO)O2)c(=O)nc1N | > 100
15 | COC(=O)/C=C/C=C/c1cn([C@H]2C[C@H](O)[C@@H](CO)O2)c(=O)[nH]c1=O | > 100
16 | C/C=C/c1cn([C@H]2C[C@H](O)[C@@H](CO)O2)c(=O)[nH]c1=S | 100 (≈ 352 µM)
17 | C/C=C/Cc1cn([C@H]2C[C@H](O)[C@@H](CO)O2)c(=O)[nH]c1=O.C/C=C\Cc1cn([C@H]2C[C@H](O)[C@@H](CO)O2)c(=O)[nH]c1=O | 10
18 | C=CCc1cn([C@H]2C[C@H](O)[C@@H](CO)O2)c(=O)[nH]c1=O | 100 (≈ 373 µM)
19 | CCCCc1cn([C@H]2C[C@H](O)[C@@H](CO)O2)c(=O)[nH]c1=O | 10 (≈ 35.2 µM)
20 | CC#Cc1cn([C@H]2C[C@H](O)[C@@H](CO)O2)c(=O)[nH]c1=O | 1 (≈ 3.76 µM)

Continued, values first:

Row | MIC [µg/mL] | Structure (SMILES)
21 | 0.5 (≈ 1.77 µM) | CC/C=C/c1cn([C@H]2C[C@H](O)[C@@H](CO)O2)c(=O)[nH]c1=O
22 | > 10 | CC(C)(C)/C=C/c1cn([C@H]2C[C@H](O)[C@@H](CO)O2)c(=O)[nH]c1=O
23 | 100 (≈ 373 µM) | C/C=C\c1cn([C@H]2C[C@H](O)[C@@H](CO)O2)c(=O)[nH]c1=O
24 | > 50 | CC(C)=Cc1cn([C@H]2C[C@H](O)[C@@H](CO)O2)c(=O)[nH]c1=O
25 | 10 (≈ 32 µM) | COC(=O)/C=C/c1cn([C@H]2C[C@H](O)[C@@H](CO)O2)c(=O)[nH]c1=O
26 | 0.5 (≈ 1.86 µM) | C/C=C/c1cn([C@H]2C[C@H](O)[C@@H](CO)O2)c(=O)[nH]c1=O
27 | 0.5 (≈ 1.66 µM) | CS/C=C/c1cn([C@H]2C[C@H](O)[C@@H](CO)O2)c(=O)[nH]c1=O
28 | > 25 | N#C/C=C/c1cn([C@H]2C[C@H](O)[C@@H](CO)O2)c(=O)[nH]c1=O
29 | > 100 | CCCC/C=C/c1cn([C@H]2C[C@H](O)[C@@H](CO)O2)c(=O)[nH]c1=O
30 | > 100 | CCC/C=C/c1cn([C@H]2C[C@H](O)[C@@H](CO)O2)c(=O)[nH]c1=O
